Measured values from ChEMBL document CHEMBL2390920, “8-Benzamidochromen-4-one-2-carboxylic acids: potent and selective agonists for the orphan G protein-coupled receptor GPR35” (J Med Chem, 2013).

Key:
[1] = biological target: G-protein coupled receptor 35 (Mus musculus, UniProt Q9ES90); assay: Agonist activity at mouse GPR35 expressed in CHO cells assessed as induction of beta-arrestin recruitment after 90 mins by beta-galactosidase reporter gene assay; format: cell-based
Outline: (§1)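 Mouse GPR35 introduced by transfection into a CHO β-arrestin-EA line; 20000 cells/well plated the day prior. After 90 min of compound exposure (final DMSO ≤1%), detection reagent was added and luminescence read after 60 min.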

[2] = biological target: G protein-coupled receptor GPR35 (Rattus norvegicus, UniProt Q33BM1); assay: Agonist activity at rat GPR35 expressed in CHO cells assessed as induction of beta-arrestin recruitment after 90 mins by beta-galactosidase reporter gene assay; format: cell-based
Outline: (§2)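 Rat GPR35 expressed by transfecting a parental CHO β-arrestin-EA line; cells seeded at 20000/well the day before. Compounds (final DMSO ≤1%) were incubated 90 min, followed by detection reagent and a luminescence read after 60 min.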

[3] = biological target: T1, G-protein coupled receptor 35 (Homo sapiens, UniProt Q9HC97); assay: Agonist activity at human GPR35 expressed in CHO cells assessed as induction of beta-arrestin recruitment at 10 uM after 90 mins by beta-galactosidase reporter gene assay relative to zaprinast; format: cell-based
Outline: (§3)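 PathHunter enzyme-fragment complementation in CHO cells stably expressing β-arrestin-EA and tagged human GPR35, seeded at 20000 cells/well the day before. DMSO dilutions were further diluted 1:10 (final DMSO ≤1%). Cells were incubated 90 min, then detection reagent was added and luminescence read after 60 min.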

[4] = biological target: G protein-coupled receptor GPR35 (Rattus norvegicus) (UniProt Q33BM1); assay: Agonist activity at rat GPR35 expressed in CHO cells assessed as induction of beta-arrestin recruitment at 10 uM after 90 mins by beta-galactosidase reporter gene assay; format: cell-based; outline: as §2
[5] = biological target: T1, G-protein coupled receptor 35; assay: Agonist activity at human GPR35b expressed in CHO cells assessed as induction of beta-arrestin recruitment at 10 uM after 90 mins by beta-galactosidase reporter gene assay relative to zaprinast; format: cell-based
Outline: (§4)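 CHO β-arrestin-EA parental line transfected with human GPR35b, seeded at 20000 cells/well the day before. Compounds in DMSO were diluted 1:10 in medium or PBS (final DMSO ≤1%). After 90 min of incubation, detection reagent was added and luminescence measured 60 min later. Screening was at 10 µM.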

[6] = biological target: T2, G-protein coupled receptor 55 (Homo sapiens, UniProt Q9Y2T6); assay: Agonist activity at human GPR55 expressed in CHO cells assessed as induction of beta-arrestin recruitment at 10 uM after 90 mins by beta-galactosidase reporter gene assay relative to lysophosphotidylinositol; format: functional, cell-based
Outline: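 Human GPR55 PathHunter CHO cells, 20000 cells/well seeded the day before, received test compound at 10 µM (final DMSO ≤1%) for 90 min. Detection reagent was then added and luminescence read after 60 min. Signal was normalized to that of 1 µM LPI.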

[7] = biological target: T1, G-protein coupled receptor 35; assay: Agonist activity at human GPR35 expressed in CHO cells assessed as induction of beta-arrestin recruitment after 90 mins by beta-galactosidase reporter gene assay; format: cell-based; outline: as §3
[8] = biological target: T2, G-protein coupled receptor 55; assay: Antagonist activity at human GPR55 expressed in CHO cells assessed as inhibition of lysophosphotidylinositol-induced beta-arrestin recruitment at 10 uM preincubated for 30 mins followed by lysophosphotidylinositol induction by beta-galactosidase reporter gene assay relative to control; format: functional, cell-based
Outline: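 Human GPR55 PathHunter CHO cells were preincubated 30 min with compound, then stimulated with LPI (final 1 µM). After 90 min, detection reagent was added and luminescence read 60 min later. Screening was at 10 µM; full concentration-inhibition curves were run for selected compounds to give IC50.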

[9] = biological target: G-protein coupled receptor 35 (Mus musculus) (UniProt Q9ES90); assay: Agonist activity at mouse GPR35 expressed in CHO cells assessed as induction of beta-arrestin recruitment at 10 uM after 90 mins by beta-galactosidase reporter gene assay; format: cell-based; outline: as §1
[10] = biological target: T1, G-protein coupled receptor 35; assay: Agonist activity at human GPR35b expressed in CHO cells assessed as induction of beta-arrestin recruitment after 90 mins by beta-galactosidase reporter gene assay; format: cell-based; outline: as §4
[11] = biological target: G protein-coupled receptor GPR35 (Rattus norvegicus) (UniProt Q33BM1); assay: Agonist activity at rat GPR35 expressed in CHO cells assessed as induction of beta-arrestin recruitment at 10 uM after 90 mins by beta-galactosidase reporter gene assay relative to zaprinast; format: cell-based; outline: as §2

T2 sequence (Q9Y2T6 whole entry): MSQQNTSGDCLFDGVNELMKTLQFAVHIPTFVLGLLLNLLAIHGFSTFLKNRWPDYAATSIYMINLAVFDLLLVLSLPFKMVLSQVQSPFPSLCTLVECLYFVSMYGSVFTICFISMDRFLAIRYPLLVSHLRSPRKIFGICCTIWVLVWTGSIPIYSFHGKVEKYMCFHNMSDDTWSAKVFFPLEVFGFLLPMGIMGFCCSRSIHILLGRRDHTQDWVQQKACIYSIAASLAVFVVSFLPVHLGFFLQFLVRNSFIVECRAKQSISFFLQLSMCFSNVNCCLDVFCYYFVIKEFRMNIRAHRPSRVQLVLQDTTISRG
Chain of G protein-coupled receptor GPR35 (Rattus norvegicus) (Q33BM1 as listed by the source): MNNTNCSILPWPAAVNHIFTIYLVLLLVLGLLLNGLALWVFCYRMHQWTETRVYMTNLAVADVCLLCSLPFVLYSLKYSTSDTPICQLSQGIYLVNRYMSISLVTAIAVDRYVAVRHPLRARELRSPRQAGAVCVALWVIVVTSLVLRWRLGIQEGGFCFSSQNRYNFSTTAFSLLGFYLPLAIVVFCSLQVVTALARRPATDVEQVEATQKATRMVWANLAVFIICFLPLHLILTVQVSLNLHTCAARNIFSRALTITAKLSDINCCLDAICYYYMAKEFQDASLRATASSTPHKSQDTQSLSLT
Chain of G protein-coupled receptor GPR35 (Q33BM1 whole entry): as the sequence (Q33BM1 as listed by the source) above
Chain of G-protein coupled receptor 35 (Mus musculus) (Q9ES90 whole entry): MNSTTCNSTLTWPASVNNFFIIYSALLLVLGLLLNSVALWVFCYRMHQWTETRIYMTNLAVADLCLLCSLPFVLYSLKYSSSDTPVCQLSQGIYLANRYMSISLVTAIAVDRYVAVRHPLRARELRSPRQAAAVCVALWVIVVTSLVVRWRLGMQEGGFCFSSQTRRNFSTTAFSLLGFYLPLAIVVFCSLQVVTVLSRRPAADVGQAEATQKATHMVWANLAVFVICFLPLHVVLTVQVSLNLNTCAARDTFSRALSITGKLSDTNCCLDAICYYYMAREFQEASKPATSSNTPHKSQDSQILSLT
T1 sequence (Q9HC97 whole entry, the tested form may be a part): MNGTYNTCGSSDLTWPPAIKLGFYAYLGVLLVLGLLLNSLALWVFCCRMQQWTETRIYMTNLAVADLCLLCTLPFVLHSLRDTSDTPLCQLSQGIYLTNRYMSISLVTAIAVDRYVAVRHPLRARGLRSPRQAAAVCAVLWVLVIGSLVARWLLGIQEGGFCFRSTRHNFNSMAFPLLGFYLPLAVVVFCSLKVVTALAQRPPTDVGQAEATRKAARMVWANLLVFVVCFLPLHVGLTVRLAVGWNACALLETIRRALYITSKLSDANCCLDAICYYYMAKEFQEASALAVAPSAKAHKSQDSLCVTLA
Chain of G-protein coupled receptor 35 (Mus musculus, UniProt Q9ES90) (Q9ES90 whole entry): as the sequence (Q9ES90 whole entry) above

| Structure (SMILES) | EC50 [1] [µM] | EC50 [2] [nM] | Emax [3] [%] | Activity [4] [%] | Emax [5] [%] | Activity [6] [%] | EC50 [7] [nM] | inhibition [8] [%] | Activity [9] [%] | EC50 [10] [nM] | Emax [11] [%] |
| --- | --- | --- | --- | --- | --- | --- | --- | --- | --- | --- | --- |
| CCCOc1ccccc1-c1nc2nn[nH]c2c(=O)[nH]1 [ZAPRINAST] | 1.6 | 61.1 | – | – | – | – | – | – | – | – | – |
| COc1ccc(C(=O)Nc2cc(F)cc3c(=O)cc(C(=O)O)oc23)cc1 | – | 1760 | 123 | – | 113 | 7 | 112 | 34 | 30 | 143 | 78 |
| O=C1N/C(=N/c2ccccc2F)S/C1=C\c1ccc(C(=O)O)cc1 | 17 | 8000 | – | – | – | – | – | – | – | – | – |
| O=C(O)c1cc(=O)c2cc(F)cc(NC(=O)c3ccc(Cl)cc3Cl)c2o1 | – | – | 113 | 46 | 110 | -8 | 17 | 18 | 24 | 20.5 | – |
| COC(=O)CC(=O)Nc1cccc2c(=O)cc(C(=O)O)oc12 | – | 6650 | 87 | – | – | -4 | 20200 | 31 | 15 | – | 89 |
| O=C(O)c1cc(=O)c2cc(F)cc(NC(=O)c3cccc(Cl)c3Cl)c2o1 | – | 3130 | 106 | – | 104 | 5 | 382 | 40 | – | 873 | 82 |
| CCC(=O)Nc1cccc2c(=O)cc(C(=O)O)oc12 | – | – | 119 | 30 | – | 15 | 13400 | 16 | 12 | – | – |
| Nc1cc(Br)cc2c(=O)cc(C(=O)O)oc12 | – | – | 84 | 40 | – | 4 | 12600 | 17 | 18 | – | – |
| O=C(O)c1cc(=O)c2cccc([N+](=O)[O-])c2o1 | – | – | 101 | 38 | – | -6 | 46300 | 32 | 4 | – | – |
| O=C(Nc1cc(Cl)cc2c(=O)cc(C(=O)O)oc12)c1ccccc1 | – | 2840 | 115 | – | – | 20 | 430 | 23 | 31 | – | 65 |
| CCOC(=O)c1cc(=O)c2cc(F)cc(NC(=O)c3ccc(OC)cc3)c2o1 | – | – | 80 | 1 | – | -1 | 112 | 26 | 7 | – | – |
| O=C(O)c1cc(=O)c2cc(Br)cc(NC(=O)c3ccc(Cl)cc3Cl)c2o1 | – | – | 110 | 32 | 116 | 10 | 16.4 | 43 | 12 | 34.6 | – |
| Cc1cccc(C(=O)Nc2cc(Cl)cc3c(=O)cc(C(=O)O)oc23)c1 | – | 2100 | 102 | – | – | 4 | 1220 | 40 | 31 | – | 92 |
| O=C(O)c1cc(=O)c2cccc(NC(=O)C3CCCCC3)c2o1 | – | 1200 | 118 | – | – | 17 | 4200 | 16 | 38 | – | 79 |
| O=C(Nc1cc(Cl)cc2c(=O)cc(C(=O)O)oc12)c1ccc([N+](=O)[O-])cc1 | – | 3140 | 130 | – | – | 8 | 1710 | 14 | 18 | – | 115 |
| O=C(Nc1cc(F)cc2c(=O)cc(C(=O)O)oc12)c1ccc(Cl)c(Cl)c1 | – | 2650 | 131 | – | 136 | 3 | 117 | 54 | 37 | 106 | 80 |
| O=C(Nc1cc(Br)cc2c(=O)cc(C(=O)O)oc12)c1ccc2c(c1)OCO2 | – | 2050 | 107 | – | 118 | 9 | 59.9 | 46 | 34 | 128 | 86 |
| O=C(Nc1cc(Br)cc2c(=O)cc(C(=O)O)oc12)c1ccc(Cl)c(Cl)c1 | – | 3250 | 110 | – | 109 | 16 | 15.4 | 47 | 29 | 27.2 | 62 |

The next lines start with the values.

| EC50 [1] [µM] | EC50 [2] [nM] | Emax [3] [%] | Activity [4] [%] | Emax [5] [%] | Activity [6] [%] | EC50 [7] [nM] | inhibition [8] [%] | Activity [9] [%] | EC50 [10] [nM] | Emax [11] [%] | Structure (SMILES) |
| --- | --- | --- | --- | --- | --- | --- | --- | --- | --- | --- | --- |
| – | – | 115 | 47 | 130 | 12 | 25.1 | 40 | 27 | 40.5 | – | O=C(Nc1cc(Br)cc2c(=O)cc(C(=O)O)oc12)c1ccc(Cl)cc1 |
| – | – | 81 | 38 | – | 1 | 15500 | 5 | 23 | – | – | O=C(Nc1cccc2c(=O)cc(C(=O)O)oc12)c1ccc(C(F)(F)F)cc1 |
| – | 1830 | 110 | – | 125 | -2 | 16.8 | 47 | 34 | 28.6 | 86 | COc1ccc(C(=O)Nc2cc(Cl)cc3c(=O)cc(C(=O)O)oc23)cc1 |
| – | – | 122 | 49 | 113 | 8 | 804 | 9 | 28 | 678 | – | O=C(Nc1cccc2c(=O)cc(C(=O)O)oc12)c1ccc(Br)cc1 |
| – | 1360 | 99 | – | – | -1 | 634 | 39 | 36 | – | 74 | CCOc1ccc(C(=O)Nc2cc(Br)cc3c(=O)cc(C(=O)O)oc23)cc1 |
| – | – | 112 | 32 | – | 12 | 6970 | 20 | 26 | – | – | O=C(Nc1cccc2c(=O)cc(C(=O)O)oc12)c1cccc([N+](=O)[O-])c1 |
| – | – | 91 | 31 | – | 1 | 24100 | – | 3 | – | – | CC(=O)Nc1cccc2c(=O)cc(C(=O)O)oc12 |
| – | 2080 | 138 | – | 111 | -8 | 842 | 46 | 27 | 699 | 79 | Cc1cccc(C(=O)Nc2cc(Br)cc3c(=O)cc(C(=O)O)oc23)c1 |
| – | – | 107 | 39 | – | 3 | 4910 | 24 | 13 | – | – | O=C(Nc1cccc2c(=O)cc(C(=O)O)oc12)c1ccccc1 |
| – | 2260 | 108 | – | – | 0 | 399 | 38 | 41 | – | 99 | N#Cc1ccc(C(=O)Nc2cc(Br)cc3c(=O)cc(C(=O)O)oc23)cc1 |
| – | – | 107 | 47 | – | -11 | 8960 | 26 | 19 | – | – | O=C(Cc1ccccc1)Nc1cccc2c(=O)cc(C(=O)O)oc12 |
| – | 2750 | 70 | – | – | 10 | 5440 | 25 | 18 | – | 71 | Cc1cccc(C(=O)Nc2cccc3c(=O)cc(C(=O)O)oc23)c1 |
| – | – | 104 | 43 | – | 6 | 1380 | 16 | 43 | – | – | Cc1ccc(C(=O)Nc2cccc3c(=O)cc(C(=O)O)oc23)cc1 |
| – | 2750 | 110 | – | – | 23 | 303 | 21 | 40 | – | 75 | O=C(Nc1cc(Br)cc2c(=O)cc(C(=O)O)oc12)c1ccccc1 |
